What is called EC50 is the concentration needed to bring the measured effect to its halfway point.

We go through 19 compounds from ChEMBL document CHEMBL4811229, “Leveraging Peptaibol Biosynthetic Promiscuity for Next-Generation Antiplasmodial Therapeutics” (J Nat Prod, 2021).

Where a SMILES comes first, the peptide text is derived from it. [ ]: non-standard residue; d: D form. The star is where a group is joined. X1 = CC(C)C[C@@H](C[N+]1=C2CCCN2CCC1)N*; Leu(ol) = CC(C)C[C@H](N)CO; dIva = CC[C@@](C)(N)C(=O)O; Pip = O=C(O)[C@@H]1CCCCN1; Iva = CC[C@](C)(N)C(=O)O; Aib = CC(C)(N)C(=O)O; βAla = NCCC(=O)O

A short description of data set [1]: Selectivity index, ratio of EC50 for human HepG2 cells to EC50 for antiplasmodial activity against multidrug-resistant Plasmodium falciparum Dd2 infected in human A-positive erythrocytes. The class given is toxicity, cell-based. The note with it: read-out: Ratio EC50.
Data set [2] has as its system Plasmodium falciparum. The data set can be described thus: Antiplasmodial activity against multidrug-resistant Plasmodium falciparum Dd2 infected in human A-positive erythrocytes assessed as reduction in parasitemia incubated for 72 hrs by fluorescence-based SYBR-Green-1 assay. Conditions: Dd2, Erythrocyte. The class given is functional, organism-based.
For data set [3], the system named is HepG2. The data set can be described thus: Cytotoxicity against human HepG2 cells assessed as decrease in cell viability measured after 48 hrs by MTS assay. The class given is cell-based. The note with it: HepG2, 48 h. In outline: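 After 48 h at 37 °C and 5% CO2, MTS was added for 4 h and absorbance read at 490 nm. Values were normalized to Triton X-100-lysed wells (0% growth) and untreated wells. EC50 is the mean of triplicate experiments.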
On the technique in general: Tetrazolium dyes change colour on reduction, which living cells bring about.

On to `CC[C@H](C)[C@H](NC(=O)[C@H](C)NC(=O)[C@@H]1CCCN1C(=O)C(C)(C)NC(=O)[C@H](CC(C)C)NC(=O)[C@H](CCC(N)=O)NC(=O)C(C)(C)NC(C)=O)C(=O)NC(C)(C)C(=O)N1CCC[C@H]1C(=O)NC(C)(C)C(=O)N[C@@H](CC(C)C)C(=O)NC(C)(C)C(=O)N1CCC[C@H]1C(=O)N[C@H](CO)CC(C)C` (HELM PEPTIDE1{[ac].[Aib].Q.L.[Aib].P.A.I.[Aib].P.[Aib].L.[Aib].P.[CC(C)C[C@@H](CO)N[*:1]]}$$$$V2.0), for which, in data set [1], the selectivity ratio was above 86. Take `CC[C@H](C)[C@H](NC(=O)[C@H](CO)NC(=O)[C@@H]1CCCN1C(=O)C(C)(C)NC(=O)[C@H](CC(C)C)NC(=O)[C@H](CC(N)=O)NC(=O)C(C)(C)NC(C)=O)C(=O)NC(C)(C)C(=O)N1CCC[C@H]1C(=O)NC(C)(C)C(=O)N[C@@H](CC(C)C)C(=O)N[C@](C)(CC)C(=O)N1CCC[C@H]1C(=O)N[C@H](CO)CC(C)C`: the values for the concentration giving a half-maximal response (EC50) in data set [2] and in data set [3] were 0.52 µM and above 25 µM, respectively. In data set [1], the selectivity ratio is above 48. On to `CCCCCCCC(=O)NC(C)(C)C(=O)NCC(=O)N[C@@H](CC(C)C)C(=O)NC(C)(C)C(=O)NCC(=O)NCC(=O)N[C@H](C(=O)NC(C)(C)C(=O)NCC(=O)N[C@@H](CC(C)C)C(=O)N[C@H](CO)CC(C)C)C(C)C` (HELM PEPTIDE1{[CCCCCCCC(=O)[*:2]].[Aib].G.L.[Aib].G.G.V.[Aib].G.L.[CC(C)C[C@@H](CO)N[*:1]]}$$$$V2.0), for which, in data set [1], the selectivity ratio is above 28. For `CC[C@H](C)[C@H](NC(=O)C(C)(C)NC(=O)[C@H](CCC(N)=O)NC(=O)C(C)(C)NC(=O)C(C)(C)NC(=O)[C@H](C)NC(=O)[C@H](C)NC(=O)[C@H](C)NC(=O)C(C)(C)NC(C)=O)C(=O)NC(C)(C)C(=O)NCC(=O)N[C@@H](CC(C)C)C(=O)NC(C)(C)C(=O)N1CCC[C@H]1C(=O)N[C@H](C(=O)NC(C)(C)C(=O)N[C@](C)(CC)C(=O)N[C@@H](CCC(N)=O)C(=O)N[C@@H](CCC(N)=O)C(=O)N[C@H](CO)Cc1ccccc1)C(C)C`, the results for the EC50 in data set [2] and in data set [3] were 0.52 µM and 3.35 µM, respectively. Moreover, in data set [1], the selectivity ratio was 6.

In the case of `CCCCCCCC(=O)NC(C)(C)C(=O)NCC(=O)N[C@@H](CC(C)C)C(=O)NC(C)(C)C(=O)NCC(=O)NCC(=O)N[C@H](C(=O)NC(C)(C)C(=O)NCC(=O)N[C@H](C(=O)N[C@H](CO)CC(C)C)[C@@H](C)CC)C(C)C`, the selectivity ratio in data set [1] was above 8. Regarding `CC[C@H](C)[C@H](NC(=O)[C@H](C)NC(=O)[C@@H]1CCCN1C(=O)C(C)(C)NC(=O)[C@H](CC(C)C)NC(=O)[C@H](CCC(N)=O)NC(=O)[C@@](C)(CC)NC(C)=O)C(=O)NC(C)(C)C(=O)N1CCC[C@H]1C(=O)N[C@](C)(CC)C(=O)N[C@@H](CC(C)C)C(=O)NC(C)(C)C(=O)N1CCC[C@H]1C(=O)N[C@H](CO)CC(C)C` (Ac-[dIva]QL[Aib]PAI[Aib]P[dIva]L[Aib]P[Leu(ol)]), the EC50 in data set [3] is above 25 µM. Also, in data set [1], the selectivity ratio was above 76. `CC[C@@](C)(NC(C)=O)C(=O)N[C@@H](CC(N)=O)C(=O)N[C@@H](CC(C)C)C(=O)NC(C)(C)C(=O)N1CCC[C@H]1C(=O)N[C@@H](CO)C(=O)N[C@H](C(=O)NC(C)(C)C(=O)N1CCC[C@H]1C(=O)NC(C)(C)C(=O)N[C@@H](CC(C)C)C(=O)NC(C)(C)C(=O)N1CCC[C@H]1C(=O)N[C@H](CO)CC(C)C)C(C)C` (HELM PEPTIDE1{[ac].[CC[C@@](C)(N[*:1])C(=O)[*:2]].N.L.[Aib].P.S.V.[Aib].P.[Aib].L.[Aib].P.[CC(C)C[C@@H](CO)N[*:1]]}$$$$V2.0): the selectivity ratio in data set [1] was above 40.

On to `CCCCCCCC(=O)NC(C)(C)C(=O)NCC(=O)N[C@@H](CC(C)C)C(=O)NC(C)(C)C(=O)NCC(=O)NCC(=O)N[C@H](C(=O)NC(C)(C)C(=O)NCC(=O)N[C@H](C(=O)N[C@H](CO)CC(C)C)C(C)C)C(C)C`, for which the selectivity ratio in data set [1] was above 10. Still for that read-out and setting: for `CC[C@H](C)[C@H](NC(=O)[C@H](CO)NC(=O)[C@@H]1CCCN1C(=O)C(C)(C)NC(=O)[C@H](CC(C)C)NC(=O)[C@H](CC(N)=O)NC(=O)[C@@](C)(CC)NC(C)=O)C(=O)NC(C)(C)C(=O)N1CCC[C@H]1C(=O)N[C@](C)(CC)C(=O)N[C@@H](CC(C)C)C(=O)NC(C)(C)C(=O)N1CCC[C@H]1C(=O)N[C@H](CO)CC(C)C` (Ac-[dIva]NL[Aib]PSI[Aib]P[dIva]L[Aib]P[Leu(ol)]) the value was above 48.

Consider `CC[C@H](C)[C@H](NC(=O)[C@H](CC(C)C)NC(=O)[C@H](CCC(N)=O)NC(=O)[C@@](C)(CC)NC(C)=O)C(=O)NC(C)(C)C(=O)N1CCC[C@H]1C(=O)N[C@](C)(CC)C(=O)N[C@@H](CC(C)C)C(=O)NC(C)(C)C(=O)N1CCC[C@H]1C(=O)N[C@H](CO)CC(C)C` (Ac-[dIva]QLI[Aib]P[dIva]L[Aib]P[Leu(ol)]), for which the selectivity ratio in data set [1] is above 250. On the same count and under the same terms, for `CCCCCCCC(=O)NC(C)(C)C(=O)NCC(=O)N[C@@H](CC(C)C)C(=O)NC(C)(C)C(=O)NCC(=O)NCC(=O)N[C@@H](CC(C)C)C(=O)NC(C)(C)C(=O)NCC(=O)N[C@@H](CC(C)C)C(=O)N[C@H](CO)CC(C)C` (HELM PEPTIDE1{[CCCCCCCC(=O)[*:2]].[Aib].G.L.[Aib].G.G.L.[Aib].G.L.[CC(C)C[C@@H](CO)N[*:1]]}$$$$V2.0) the value was above 11. Regarding `CC[C@@](C)(NC(=O)[C@H](CC(C)C)NC(=O)C(C)(C)NC(=O)[C@@H]1CCCN1C(=O)C(C)(C)NC(=O)[C@@H](NC(=O)[C@H](C)NC(=O)[C@@H]1CCCN1C(=O)C(C)(C)NC(=O)[C@H](CC(C)C)NC(=O)[C@H](CCC(N)=O)NC(=O)C(C)(C)NC(C)=O)C(C)C)C(=O)N1CCC[C@H]1C(=O)N[C@H](CO)CC(C)C`, the values for the EC50 in data set [2] and in data set [3] were 1.32 µM and above 25 µM, respectively. In addition, the selectivity ratio in data set [1] was above 19. The like results for `CC[C@H](C)[C@H](NC(=O)[C@H](CC(C)C)NC(=O)[C@H](CC(N)=O)NC(=O)C(C)(C)NC(C)=O)C(=O)NC(C)(C)C(=O)N1CCC[C@H]1C(=O)N[C@](C)(CC)C(=O)N[C@@H](CC(C)C)C(=O)NC(C)(C)C(=O)N1CCC[C@H]1C(=O)N[C@H](CO)CC(C)C` (HELM PEPTIDE1{[ac].[Aib].N.L.I.[Aib].P.[CC[C@@](C)(N[*:1])C(=O)[*:2]].L.[Aib].P.[CC(C)C[C@@H](CO)N[*:1]]}$$$$V2.0) were, in that order, 0.72 µM, above 25 µM and above 35. As to `CC[C@H](C)[C@H](NC(=O)[C@H](C)NC(=O)[C@@H]1CCCN1C(=O)C(C)(C)NC(=O)[C@H](CC(C)C)NC(=O)[C@H](CC(N)=O)NC(=O)[C@@](C)(CC)NC(C)=O)C(=O)NC(C)(C)C(=O)N1CCC[C@H]1C(=O)N[C@](C)(CC)C(=O)N[C@@H](CC(C)C)C(=O)NC(C)(C)C(=O)N1CCC[C@H]1C(=O)N[C@H](CO)CC(C)C` (Ac-[dIva]NL[Aib]PAI[Aib]P[dIva]L[Aib]P[Leu(ol)]), in data set [1], the selectivity ratio is above 40.

For the compound `CC[C@](C)(NC(=O)[C@H](CC(C)C)NC(=O)[C@H](C)NC(=O)C(C)(C)NC(=O)[C@@H]1CCCCN1C(=O)C(C)(C)NC(=O)C(C)(C)NC(=O)CNC(=O)CCNC(=O)[C@H](CC(C)C)NC(=O)C(C)(C)NC(=O)[C@](C)(CC)NC(=O)[C@@H]1CCCCN1C(=O)C(C)(C)NC(=O)[C@@H]1CCCCN1C(C)=O)C(=O)N[C@@H](CC(C)C)C[N+]1=C2CCCN2CCC1` [EFRAPEPTIN G] (Ac-[Pip][Aib][Pip][Iva][Aib]L[βAla]G[Aib][Aib][Pip][Aib]AL[Iva]-X1), the EC50 in data set [2] was 0.46 µM; in data set [3], above 25 µM. Also, the selectivity ratio in data set [1] was above 54. For `CC[C@@](C)(NC(=O)[C@@H]1CCCN1C(=O)C(C)(C)NC(=O)[C@@H](NC(=O)[C@H](CO)NC(=O)[C@@H]1CCCN1C(=O)C(C)(C)NC(=O)[C@H](CC(C)C)NC(=O)[C@H](CC(N)=O)NC(=O)C(C)(C)NC(C)=O)C(C)C)C(=O)N[C@@H](CC(C)C)C(=O)NC(C)(C)C(=O)N1CCC[C@H]1C(=O)N[C@H](CO)CC(C)C` (HELM PEPTIDE1{[ac].[Aib].N.L.[Aib].P.S.V.[Aib].P.[CC[C@@](C)(N[*:1])C(=O)[*:2]].L.[Aib].P.[CC(C)C[C@@H](CO)N[*:1]]}$$$$V2.0) the same measures were 0.56 µM, above 25 µM and above 45. Regarding `CC[C@H](C)[C@H](NC(=O)[C@H](C)NC(=O)[C@@H]1CCCN1C(=O)C(C)(C)NC(=O)[C@H](CC(C)C)NC(=O)[C@H](CCC(N)=O)NC(=O)[C@@](C)(CC)NC(C)=O)C(=O)NC(C)(C)C(=O)N1CCC[C@H]1C(=O)NC(C)(C)C(=O)N[C@@H](CC(C)C)C(=O)NC(C)(C)C(=O)N1CCC[C@H]1C(=O)N[C@H](CO)CC(C)C` (HELM PEPTIDE1{[ac].[CC[C@@](C)(N[*:1])C(=O)[*:2]].Q.L.[Aib].P.A.I.[Aib].P.[Aib].L.[Aib].P.[CC(C)C[C@@H](CO)N[*:1]]}$$$$V2.0), the selectivity ratio in data set [1] was above 78.

Take `CC[C@H](C)[C@H](NC(=O)[C@H](CO)NC(=O)[C@@H]1CCCN1C(=O)C(C)(C)NC(=O)[C@H](CC(C)C)NC(=O)[C@H](CCC(N)=O)NC(=O)C(C)(C)NC(C)=O)C(=O)NC(C)(C)C(=O)N1CCC[C@H]1C(=O)NC(C)(C)C(=O)N[C@@H](CC(C)C)C(=O)NC(C)(C)C(=O)N1CCC[C@H]1C(=O)N[C@H](CO)CC(C)C` (HELM PEPTIDE1{[ac].[Aib].Q.L.[Aib].P.S.I.[Aib].P.[Aib].L.[Aib].P.[CC(C)C[C@@H](CO)N[*:1]]}$$$$V2.0): the selectivity ratio in data set [1] was above 14. Consider `CC[C@H](C)[C@H](NC(=O)[C@H](CO)NC(=O)[C@@H]1CCCN1C(=O)C(C)(C)NC(=O)[C@H](CC(C)C)NC(=O)[C@H](CC(N)=O)NC(=O)[C@@](C)(CC)NC(C)=O)C(=O)NC(C)(C)C(=O)N1CCC[C@H]1C(=O)NC(C)(C)C(=O)N[C@@H](CC(C)C)C(=O)NC(C)(C)C(=O)N1CCC[C@H]1C(=O)N[C@H](CO)CC(C)C` (HELM PEPTIDE1{[ac].[CC[C@@](C)(N[*:1])C(=O)[*:2]].N.L.[Aib].P.S.I.[Aib].P.[Aib].L.[Aib].P.[CC(C)C[C@@H](CO)N[*:1]]}$$$$V2.0), for which the selectivity ratio in data set [1] is above 43.
